# Test results as given in ChEMBL document CHEMBL4014335, “Activation of Phenyl 4-(2-Oxo-3-alkylimidazolidin-1-yl)benzenesulfonates Prodrugs by CYP1A1 as New Antimitotics Targeting Breast Cancer Cells” (J Med Chem, 2017).
# Experiments:
# HT-29 = assay: Antiproliferative activity against human HT-29 cells after 48 hrs by SRB assay; assay type: functional, cell-based; conditions: HT-29, 48 h
# Procedure, shortened: (§1)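 SRB assay run as in the NCI screen with slight modifications. Seeding: HT-29 5.0 x 10^3, M21 3.5 x 10^3, MCF7 7.5 x 10^3 cells; cells preincubated 24 h. Drug in DMSO added at 0.75 to 1.0 x 10^5 nM for 48 h. TCA fixation, sulforhodamine B staining, absorbance 530-565 nm. At least two experiments in triplicate; runs accepted only when relative SD < 10%.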
# M21 = assay: Antiproliferative activity against human M21 cells after 48 hrs by SRB assay; assay type: functional, cell-based; conditions: M21, 48 h; procedure, shortened: as §1
# MCF7 [1] = assay: Antiproliferative activity against human MCF7 cells after 48 hrs by SRB assay; assay type: functional, cell-based; conditions: MCF7, 48 h; procedure, shortened: as §1
# [2] = Selectivity ratio of IC50 for human HT-29 cells to IC50 for human MCF7 cells; assay type: functional
# Procedure, shortened: (§2)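 Ratio is IC50 in reference line over IC50 in sensitive line. […] Cells in DMEM with 5% calf serum at 37 °C. At least two experiments, triplicate cultures; assay accepted when relative SD < 10%.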
# [3] = Selectivity ratio of IC50 for human M21 cells to IC50 for human MCF7 cells; assay type: functional; procedure, shortened: as §2
# MDA-MB-231 = assay: Antiproliferative activity against ER/PR/HER2 deficient human MDA-MB-231 cells after 72 hrs by SRB assay; assay type: functional, cell-based; conditions: MDA-MB-231, 72 h
# Procedure, shortened: (§3)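 SRB antiproliferative assay (modified NCI protocol). Cells seeded per well (SK-BR-3, MDA-MB-231, T47D, HT-1080, HT-1080 CYP1A1 and empty-vector: 3.0 x 10^3; MDA-MB-468: 5.0 x 10^3; MCF7: 7.5 x 10^3), preincubated 24 h. DMSO-solubilized drug added at 0.75 to 1.0 x 10^5 nM, then 72 h. Fixed with cold 10% TCA, stained with 0.1% sulforhodamine B, absorbance read at 530-565 nm. At least two experiments, triplicate cultures.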
# MDA-MB-468 = assay: Antiproliferative activity against ER/PR/HER2 deficient human MDA-MB-468 cells after 72 hrs by SRB assay; assay type: functional, cell-based; conditions: MDA-MB-468, 72 h; procedure, shortened: as §3
# T47D = assay: Antiproliferative activity against ER/PR/HER2 expressing human T47D cells after 72 hrs by SRB assay; assay type: functional, cell-based; procedure, shortened: as §3
# SK-BR-3 = assay: Antiproliferative activity against ER/PR deficient and HER2 expressing human SKBR3 cells after 72 hrs by SRB assay; assay type: functional, cell-based; conditions: SK-BR-3, 72 h; procedure, shortened: as §3
# MCF7 [4] = assay: Antiproliferative activity against human MCF7 cells after 72 hrs by SRB assay; assay type: functional, cell-based; conditions: MCF7, 72 h; procedure, shortened: as §3
# [5] = Selectivity ratio of IC50 for ER/PR/HER2 deficient human MDA-MB-231 cells to IC50 for ER/PR/HER2 deficient human MDA-MB-468 cells; assay type: functional; procedure, shortened: as §2
# [6] = Selectivity ratio of IC50 for ER/PR/HER2 deficient human MDA-MB-231 cells to IC50 for ER/PR/HER2 expressing human T47D cells; assay type: functional; procedure, shortened: as §2
# [7] = Selectivity ratio of IC50 for ER/PR/HER2 deficient human MDA-MB-231 cells to IC50 for ER/PR deficient and HER2 expressing human SKBR3 cells; assay type: functional; procedure, shortened: as §2
# [8] = Selectivity ratio of IC50 for ER/PR/HER2 deficient human MDA-MB-231 cells to IC50 for human MCF7 cells; assay type: functional; procedure, shortened: as §2
# Cytochrome P450 1A1 [9] = target: T1, Cytochrome P450 1A1 (Homo sapiens, UniProt P04798); assay: Prodrug activation assessed as human supersomes CYP1A1-mediated 3,4,5-trimethoxyphenyl 4-(2-oxoimidazolidin-1-yl)benzenesulfonate formation after 4 hrs by HPLC-MS analysis; assay type: ADME; conditions: recombinant enzyme
# T1 sequence (P04798 whole entry): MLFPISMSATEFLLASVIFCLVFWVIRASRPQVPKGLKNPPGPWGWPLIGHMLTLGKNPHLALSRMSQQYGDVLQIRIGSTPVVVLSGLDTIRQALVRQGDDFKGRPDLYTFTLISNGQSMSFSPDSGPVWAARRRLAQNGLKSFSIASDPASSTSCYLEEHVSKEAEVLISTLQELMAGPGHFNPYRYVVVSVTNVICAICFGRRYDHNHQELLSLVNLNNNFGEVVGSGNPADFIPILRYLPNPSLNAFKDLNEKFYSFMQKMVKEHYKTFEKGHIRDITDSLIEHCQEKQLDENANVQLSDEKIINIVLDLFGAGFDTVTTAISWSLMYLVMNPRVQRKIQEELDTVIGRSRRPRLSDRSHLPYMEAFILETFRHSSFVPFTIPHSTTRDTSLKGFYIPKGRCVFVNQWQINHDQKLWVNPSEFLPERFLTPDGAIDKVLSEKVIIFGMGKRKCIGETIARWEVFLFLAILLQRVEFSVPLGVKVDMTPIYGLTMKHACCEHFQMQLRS
# Cytochrome P450 1A1 [10] = target: T1, Cytochrome P450 1A1; assay: Prodrug activation assessed as time required for human supersomes CYP1A1-mediated 3,4,5-trimethoxyphenyl 4-(2-oxoimidazolidin-1-yl)benzenesulfonate formation after 4 hrs by HPLC-MS analysis; assay type: ADME; conditions: recombinant enzyme
# Cytochrome P450 1A1 [11] = target: T1, Cytochrome P450 1A1; assay: Inhibition of human supersomes CYP1A1-mediated 7-ethoxyresorufin conversion to fluorescent resorufin preincubated with 7-ethoxyresorufin for 5 mins followed by addition of NADPH regenerating system measured for 15 mins by EROD assay; assay type: ADME
# Procedure, shortened: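 EROD assay with human CYP1A1 supersomes containing reductase, in potassium phosphate buffer. Drug final 32–31 600 nM and 7-ethoxyresorufin 94–3 000 nM, with 0.35% DMSO, preincubated 5 min at 37 °C. Reaction started with NADPH-regenerating system and 0.15 pmol CYP1A1 in 150 µL. Initial velocity taken from 1–5 min; Vmax and Km from Lineweaver-Burk plot.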
# HT-1080 [12] = assay: Antiproliferative activity against human wild type HT1080 cells after 72 hrs by SRB assay; assay type: functional, cell-based; conditions: HT-1080, 72 h; procedure, shortened: as §3
# HT-1080 [13] = assay: Antiproliferative activity against human HT1080 cells transfected with pCMV6-AC empty plasmid after 72 hrs by SRB assay; assay type: functional, cell-based; conditions: HT-1080, 72 h; procedure, shortened: as §3
# HT-1080 [14] = assay: Antiproliferative activity against human HT1080 cells transfected with CYP1A1 after 72 hrs by SRB assay; assay type: functional, cell-based; conditions: HT-1080, 72 h; procedure, shortened: as §3
# HT-1080 [15] = assay: Selectivity ratio of IC50 for HT1080 cells transfected with pCMV6-AC empty plasmid to IC50 for human HT1080 cells transfected with CYP1A1; assay type: functional
# Procedure, shortened: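 Ratio is IC50 (HT-1080 empty vector) over IC50 (HT-1080 CYP1A1). Both lines stably transfected (pCMV6-AC plasmids) and kept under G418 selection, seeded at 3.0 x 10^3 cells. IC50s from SRB antiproliferative assay.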
# Cytochrome P450 1A1 [16] = target: T1, Cytochrome P450 1A1; assay: Prodrug conversion assessed as human supersomes CYP1A1-mediated 3,5-dimethoxyphenyl 4-(2-oxoimidazolidin-1-yl)benzenesulfonate formation after 4 hrs by HPLC-MS analysis; assay type: ADME; conditions: recombinant enzyme
IC50 (HT-29) [µM],IC50 (MCF7 [1]) [µM],IC50 (MDA-MB-231) [µM],IC50 (MDA-MB-468) [µM],IC50 (T47D) [µM],IC50 (SK-BR-3) [µM],IC50 (MCF7 [4]) [µM],Drug metabolism (Cytochrome P450 1A1 [9]),Time (Cytochrome P450 1A1 [10]) [min],IC50 (HT-1080 [12]) [µM],IC50 (HT-1080 [13]) [µM],IC50 (HT-1080 [14]) [µM],SMILES,IC50 (M21) [µM],Ratio IC50 [2],Ratio IC50 [3],Ratio IC50 [5],Ratio IC50 [6],Ratio IC50 [7],Ratio IC50 [8],Ratio IC50 (HT-1080 [15]),further results
36,0.019,> 100,0.16,0.24,0.052,0.035,Metabolite_Notdetected,15,29,81,0.031,CCCCN1CCN(c2ccc(S(=O)(=O)Oc3cc(OC)cc(OC)c3)cc2)C1=O,> 100,1900,>5300,>630,>420,>1900,>2900,2600,Ki (Cytochrome P450 1A1 [11]; read-out: Ki): 0.49 µM; Drug metabolism (Cytochrome P450 1A1 [16]): Metabolite_Detected
,,0.01,0.0065,0.0087,0.0055,0.004,,,0.0054,0.0042,0.0023,COc1cc(OC)cc(OS(=O)(=O)c2ccc(N3CCNC3=O)cc2)c1,,,,1.5,1.1,1.8,2.5,1.8,Ki (Cytochrome P450 1A1 [11]): Not Active
5.6,0.049,6,0.026,0.049,0.005,0.018,Metabolite_Detected,15,6.7,82,0.016,CCCN1CCN(c2ccc(S(=O)(=O)Oc3cc(OC)c(OC)c(OC)c3)cc2)C1=O,3.9,110,80,240,130,1300,340,5100,Ki (Cytochrome P450 1A1 [11]; read-out: Ki): 0.24 µM
